Assay [1] can be described thus: Antiinflammatory activity in human neutrophils assessed as inhibition of fMet-Leu-Phe/Cytochalasin B-induced elastase release treated 5 mins before fMet-Leu-Phe/Cytochalasin B challenge. To be noted: Neutrophil. The format is functional, cell-based. The procedure, abridged: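 Neutrophils from venous blood of healthy adult donors (20-28 y), isolated by dextran sedimentation, Ficoll Hypaque and hypotonic erythrocyte lysis; 6 × 10^5/mL with MeO-Suc-Ala-Ala-Pro-Val-p-nitroanilide substrate (100 µM), 37 °C for 2 min, then compound for 5 min. Stimulated with fMLP (100 nM)/CB (0.5 µg/mL). Absorbance at 405 nm monitored continuously; expressed as percent of drug-free activated control.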

The nature of assay [2]: Antiinflammatory activity in human neutrophils assessed as inhibition of fMet-Leu-Phe/Cytochalasin B-induced superoxide anion generation treated 5 mins before fMet-Leu-Phe/Cytochalasin B challenge by spectrophotometry. In kind it is functional, cell-based. To be noted: Neutrophil. The procedure, abridged:
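Donor neutrophils (6 × 10^5/mL, Ca2+-free HBSS pH 7.4) were given 0.5 mg/mL ferricytochrome c and 1 mM Ca2+, held at 37 °C for 2 min, then exposed to compound (10-0.01 µg/mL) or DMSO for 5 min. Cytochalasin B (1 µg/mL) was added for 3 min, then fMLP (100 nM) for 10 min. SOD-inhibitable cytochrome c reduction was read at 550 nm (ε 21.1/mM/10 mm).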

Among the data in ChEMBL document CHEMBL1152315, “Benzophenone derivatives from the fruits of Garcinia multiflora and their anti-inflammatory activity” (J Nat Prod, 2009) are IC50 values, retold here.

Where only a bound is given, the exact number is not on record here.

For orientation: IC50 means the concentration that inhibits the measured activity by half.

Consider `C=C(C)[C@@H](CC=C(C)C)C[C@@]12C[C@H]3C[C@@H](C(C)(C)O)[C@](C(=O)c4ccccc4)(C1=O)C(=O)[C@@](CC(O)C(C)(C)O)(C2=O)C3(C)C` (some centres not stated) [GARCIMULTIFLORONE C], for which the results for the IC50 in assay [1] and in assay [2] were 12.1 µM and 7.21 µM, respectively.

For `CC(C)=CC[C@H]1C[C@@]23C[C@@H](CC=C(C)C)C(C)(C)[C@@](CC=C(C)C)(C(=O)C(C(=O)c4ccccc4)=C2OC1(C)C)C3=O`, the IC50 in assay [1] came to 1.16 µM; in assay [2] it was 0.88 µM. `COc1cc2ccc(=O)oc2c(OC)c1OC` [FRAXIDIN METHYL ETHER]: the IC50 in assay [1] and in assay [2] was over 30 µM in each case. Regarding `CC(C)=CCC1=C2OC(C)(C)[C@@H](CC=C(C)C)C[C@@]23C[C@@H](CC=C(C)C)C(C)(C)[C@@](C(=O)c2ccccc2)(C1=O)C3=O` [GARCIMULTIFLORONE A], the half-maximal inhibitory concentration (IC50) in assay [1] worked out at 4.65 µM; in assay [2], 5.58 µM.

Regarding `COc1cc2ccc(=O)oc2cc1OC` [SCOPARONE], the IC50 in assay [1] and in assay [2] was over 30 µM throughout. Turning to `c1ccc2c(c1)[I+]c1ccccc1-2` [DIPHENYLENEIODONIUM], the concentration for half-maximal inhibition (IC50) in assay [2] worked out at 1.7 µM. As to `CC[C@H](CC[C@@H](C)[C@H]1CC[C@H]2[C@@H]3CC=C4CC(=O)CC[C@]4(C)[C@H]3CC[C@]12C)C(C)C` [BETA-SITOSTENONE], the 50% inhibitory concentration (IC50) in assay [1] and in assay [2] was over 30 µM throughout. Take `CC(C)=CCC/C(C)=C/CC/C(C)=C/CC[C@]1(C)CCc2cc(O)cc(C)c2O1` [DELTA-TOCOTRIENOL]: the IC50 in assay [1] came out at 15.1 µM; in assay [2] it was 14.8 µM. Taken in the same sequence, the figures for `CC(C)=CCC/C(C)=C/CC/C(C)=C/CC/C=C(\C)CC/C=C(\C)CCC=C(C)C` [SQUALENE] were over 30 µM and over 30 µM. For `C=C(C)[C@@H](CC=C(C)C)C[C@@]12C[C@@H](CC=C(C)C)C(C)(C)[C@]3(C=CC(C)(C)OC3=C(C(=O)c3ccccc3)C1=O)C2=O` [GARCIMULTIFLORONE B], in that order: 0.14 µM and 0.11 µM. Taken in the same sequence, the figures for `C=C(C)[C@@H](CC=C(C)C)C[C@@]12C[C@@H](CC=C(C)C)C(C)(C)[C@]3(C=CC(C)(C)OC3=C(C(=O)c3cccc(O)c3)C1=O)C2=O` [13-HYDROXYGARCIMULTIFLORONE B] were 0.86 µM and 0.4 µM. In the case of `O=S(=O)(F)Cc1ccccc1` [PHENYLMETHYLSULFONYLFLUORIDE], in assay [1], the 50% inhibitory concentration (IC50) stood at 204 µM.
